Active and inactive are the calls of the source. The calls are words filed in the database; no cut-off is given here.
Columns and labels:
Daudi [1] = experiment: Cytotoxicity against human Daudi cells assessed as reduction in cell viability after 24 hrs by MTT assay; type: functional, cell-based
In short: (§1)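 MTT viability after 24 h exposure. Cells seeded at 5x10^4 per well and tested at 1-100 µM. Optical density of untreated cells set as 100% viable. IC50 derived by curve fitting. PBMC from healthy non-smoking volunteers, isolated by Ficoll-Hypaque.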

Jurkat [2] = experiment: Induction of apoptosis in human Jurkat cells at 33.7 uM after 12 hrs by Annexin-V FITC staining-based flow cytometry relative to control; type: functional
[3] = (§2) Cytotoxicity against acute leukemia patient-derived bone marrow cells assessed as reduction in cell viability after 24 hrs; type: functional, cell-based; conditions: Homo sapiens
In short: (§3)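 Mononuclear cells from acute leukemia patient samples (peripheral blood or bone marrow, taken before first treatment at diagnosis or relapse) isolated by Ficoll-Hypaque.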

Homo sapiens = species: Homo sapiens; experiment: as §2; type: functional, cell-based; in short: as §3
K562 [4] = experiment: Induction of apoptosis in human K562 cells assessed as increase in chromatin condensation at 55.7 uM by acridine orange/ethidium bromide staining-based fluorescence microscopic analysis; type: functional, cell-based
K562 [5] = experiment: Induction of apoptosis in human K562 cells assessed as increase in membrane blebbing at 55.7 uM by acridine orange/ethidium bromide staining-based fluorescence microscopic analysis; type: functional, cell-based
Jurkat [6] = experiment: Induction of apoptosis in human Jurkat cells assessed as increase in loss of membrane integrity at 33.7 uM by acridine orange/ethidium bromide staining-based fluorescence microscopic analysis; type: functional, cell-based
K562 [7] = experiment: Induction of apoptosis in human K562 cells at 55.7 uM after 12 hrs by Annexin-V FITC staining-based flow cytometry relative to control; type: functional
[8] = Hemolytic activity in human RBC at 2 times IC50 relative to control; type: ADME, cell-based, Erythrocyte; conditions: red blood cells (erythrocytes), read-out: Activity
In short: (§4)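 RBC from healthy non-smoking volunteers incubated with increasing concentrations of the selected pyrazolines. Saline served as the 0% lysis control and distilled water as the 100% lysis control. Percent hemolysis calculated relative to these controls.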

K562 [9] = experiment: Induction of apoptosis in human K562 cells assessed as increase in loss of membrane integrity at 55.7 uM by acridine orange/ethidium bromide staining-based fluorescence microscopic analysis; type: functional, cell-based
K562 [10] = experiment: Induction of apoptosis in human K562 cells assessed as reduction in cells with intact mitochondrial membrane potential at 55.7 uM after 12 hrs by flow cytometric analysis relative to control; type: functional; set-up: scale not given: the % may be the effect or the level left
K562 [11] = experiment: Induction of apoptosis in human K562 cells assessed as increase in FasR expression at 55.7 uM after 12 hrs by flow cytometric analysis relative to control; type: functional
[12] = Hemolytic activity in human RBC at 12 times IC50 relative to control; type: ADME, cell-based, Erythrocyte; conditions: red blood cells (erythrocytes), read-out: Activity; in short: as §4
K562 [13] = experiment: Cytotoxicity against human K562 cells assessed as reduction in cell viability after 72 hrs by MTT assay; type: functional, cell-based; conditions: K562, 72 h
[14] = Hemolytic activity in human RBC at 15 times IC50 relative to control; type: ADME, cell-based, Erythrocyte; conditions: red blood cells (erythrocytes), read-out: Activity; in short: as §4
Jurkat [15] = experiment: Induction of apoptosis in human Jurkat cells assessed as decrease in survivin level at 33.7 uM after 12 hrs by flow cytometric analysis relative to control; type: functional
Jurkat [16] = experiment: Induction of apoptosis in human Jurkat cells assessed as increase in Bax expression at 33.7 uM after 12 hrs by flow cytometric analysis relative to control; type: functional
K562 [17] = experiment: Cell cycle arrest in human K562 cells assessed as increase in accumulation at G0/G1 phase at 55.7 uM after 12 hrs by propidium iodide/RNAse staining based flow cytometric analysis relative to control; type: functional
[18] = Selectivity index, ratio of IC50 for human PBMC to IC50 for human Daudi cells after 24 hrs
In short: (§5)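 MTT viability after 24 h exposure to 1-100µM; untreated control OD taken as 100%. IC50 by curve fitting in each line and in PBMC from six healthy donors (Ficoll-Hypaque). SI = IC50 PBMC / IC50 tumor line; SI ≥5 high, 2–5 moderate, <2 low.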

[19] = Hemolytic activity in human RBC at 3 times IC50 relative to control; type: ADME, cell-based, Erythrocyte; conditions: red blood cells (erythrocytes), read-out: Activity; in short: as §4
[20] = Hemolytic activity in human RBC at 1 time IC50 relative to control; type: ADME, cell-based, Erythrocyte; conditions: red blood cells (erythrocytes), read-out: Activity; in short: as §4
K562 [21] = experiment: Induction of apoptosis in human K562 cells assessed as increase in caspase-3 expression at 55.7 uM after 12 hrs by flow cytometric analysis; type: functional, cell-based
K562 [22] = experiment: Induction of apoptosis in human K562 cells assessed as decrease in survivin level at 55.7 uM after 12 hrs by flow cytometric analysis relative to control; type: functional
Jurkat [23] = experiment: Induction of apoptosis in human Jurkat cells assessed as increase in FasR expression at 33.7 uM after 12 hrs by flow cytometric analysis relative to control; type: functional
Jurkat [24] = experiment: Induction of apoptosis in human Jurkat cells assessed as increase in chromatin condensation at 33.7 uM by acridine orange/ethidium bromide staining-based fluorescence microscopic analysis; type: functional, cell-based
Daudi [25] = experiment: Cytotoxicity against human Daudi cells assessed as reduction in cell viability after 72 hrs by MTT assay; type: functional, cell-based
B16-F10 [26] = experiment: Cytotoxicity against mouse B16F10 cells assessed as reduction in cell viability after 24 hrs by MTT assay; type: functional, cell-based; conditions: B16-F10, 24 h; in short: as §1
B16-F10 [27] = experiment: Cytotoxicity against mouse B16F10 cells assessed as reduction in cell viability after 48 hrs by MTT assay; type: functional, cell-based; conditions: B16-F10, 48 h
[28] = Hemolytic activity in human RBC at 9 times IC50 relative to control; type: ADME, cell-based, Erythrocyte; conditions: red blood cells (erythrocytes), read-out: Activity; in short: as §4
K562 [29] = experiment: Antiproliferative activity against human K562 cells assessed as reduction in KI-67 expression at 55.7 uM after 12 hrs by flow cytometric analysis; type: functional, cell-based
[30] = Selectivity index, ratio of IC50 for human PBMC to IC50 for human K562 cells after 24 hrs; type: toxicity; conditions: PBMC versus K562 cells, read-out: Ratio IC50; in short: as §5
Jurkat [31] = experiment: Cytotoxicity against human Jurkat cells assessed as reduction in cell viability after 72 hrs by MTT assay; type: functional, cell-based
PBMC [32] = experiment: Cytotoxicity against human PBMC assessed as reduction in cell viability after 72 hrs by MTT assay; type: cell-based
Daudi [33] = experiment: Cytotoxicity against human Daudi cells assessed as reduction in cell viability after 48 hrs by MTT assay; type: functional, cell-based
[34] = Selectivity index, ratio of IC50 for human PBMC to IC50 for human Jurkat cells after 24 hrs; type: toxicity; conditions: PBMC versus Jurkat cells, read-out: Ratio IC50; in short: as §5
B16-F10 [35] = experiment: Cytotoxicity against mouse B16F10 cells assessed as reduction in cell viability after 72 hrs by MTT assay; type: functional, cell-based; conditions: B16-F10, 72 h
PBMC [36] = experiment: Cytotoxicity against human PBMC assessed as reduction in cell viability after 48 hrs by MTT assay; type: cell-based
PBL = experiment: Cytotoxicity against acute leukemia patient-derived PBL cells assessed as reduction in cell viability after 24 hrs; type: functional, cell-based; conditions: Homo sapiens; in short: as §3
[37] = Selectivity index, ratio of IC50 for human PBMC to IC50 for mouse B16F10 cells after 24 hrs; type: toxicity; conditions: PBMC versus B16F10 cells, read-out: Ratio IC50; in short: as §5
K562 [38] = experiment: Cytotoxicity against human K562 cells assessed as reduction in cell viability after 48 hrs by MTT assay; type: functional, cell-based; conditions: K562, 48 h
Jurkat [39] = experiment: Induction of apoptosis in human Jurkat cells assessed as increase in caspase-3 expression at 33.7 uM after 12 hrs by flow cytometric analysis relative to control; type: functional
Jurkat [40] = experiment: Induction of apoptosis in human Jurkat cells assessed as increase in AIF release at 33.7 uM after 12 hrs by flow cytometric analysis relative to control; type: functional
Jurkat [41] = experiment: Induction of apoptosis in human Jurkat cells assessed as reduction in cells with intact mitochondrial membrane potential at 33.7 uM after 12 hrs by flow cytometric analysis relative to control; type: functional; set-up: scale not given: the % may be the effect or the level left
Jurkat [42] = experiment: Induction of apoptosis in human Jurkat cells assessed as increase in membrane blebbing at 33.7 uM by acridine orange/ethidium bromide staining-based fluorescence microscopic analysis; type: functional, cell-based
Jurkat [43] = experiment: Cell cycle arrest in human Jurkat cells assessed as increase in accumulation at S phase at 33.7 uM after 12 hrs by propidium iodide/RNAse staining based flow cytometric analysis; type: functional
PBMC [44] = experiment: Cytotoxicity against human PBMC assessed as reduction in cell viability after 24 hrs by MTT assay; type: cell-based
K562 [45] = experiment: Cytotoxicity against human K562 cells assessed as reduction in cell viability after 24 hrs by MTT assay; type: functional, cell-based; conditions: K562, 24 h; in short: as §1
Jurkat [46] = experiment: Antiproliferative activity against human Jurkat cells assessed as reduction in KI-67 expression at 33.7 uM after 12 hrs by flow cytometric analysis; type: functional, cell-based
Jurkat [47] = experiment: Induction of DNA fragmentation in human Jurkat cells assessed as increase in ladder formation at 33.7 uM after 12 hrs by ethidium bromide staining based agarose gel electrophoresis method; type: functional, cell-based
Jurkat [48] = experiment: Cytotoxicity against human Jurkat cells assessed as reduction in cell viability after 24 hrs by MTT assay; type: functional, cell-based; in short: as §1
Jurkat [49] = experiment: Cytotoxicity against human Jurkat cells assessed as reduction in cell viability after 48 hrs by MTT assay; type: functional, cell-based
K562 [50] = experiment: Induction of apoptosis in human K562 cells assessed as increase in Bax expression at 55.7 uM after 12 hrs by flow cytometric analysis relative to control; type: functional

COc1cc(C2=NN(C(C)=O)C(c3ccc4ccccc4c3)C2)cc(OC)c1OC (stereo not drawn)
IC50 (Daudi [1]): 46.2 µM
Activity (Jurkat [2]): 29.2%
IC50 [3]: 16.2 to 44.6 µM
Activity (Homo sapiens): Dose-dependent effect
Activity (K562 [4]): Active
Activity (K562 [5]): Active
Activity (Jurkat [6]): Active
Activity (K562 [7]): 18.8%
hemolysis at 2 times IC50 [8]: 1.5%
Activity (K562 [9]): Active
Activity (K562 [10]): 26%
Activity (K562 [11]): 34.3%
hemolysis at 12 times IC50 [12]: 3.2%
IC50 (K562 [13]): 15.5 µM
hemolysis at 15 times IC50 [14]: 6.4%
Activity (Jurkat [15]): 21.4%
Activity (Jurkat [16]): 20.5%
Activity (K562 [17]): 7.4%
Ratio IC50 [18]: 10.7
hemolysis at 3 times IC50 [19]: 1.6%
hemolysis at 1 times IC50 [20]: 1.9%
Activity (K562 [21]): inactive
Activity (K562 [22]): 22.2%
Activity (Jurkat [23]): 30.3%
Activity (Jurkat [24]): Active
IC50 (Daudi [25]): 5.1 µM
IC50 (B16-F10 [26]): 72.3 µM
IC50 (B16-F10 [27]): 56.6 µM
hemolysis at 9 times IC50 [28]: 2.4%
Activity (K562 [29]): Active
selectivity ratio at 24 h [30]: 8.9
IC50 (Jurkat [31]): 25.3 µM
IC50 (PBMC [32]): 55.3 µM
IC50 (Daudi [33]): 20.2 µM
selectivity ratio at 24 h [34]: 14.7
IC50 (B16-F10 [35]): 23.3 µM
IC50 (PBMC [36]): 105 µM
Activity (PBL): Dose-dependent effect
IC50 (PBL): 27.7 to 139 µM
selectivity ratio at 24 h [37]: 6.9
IC50 (K562 [38]): 21.9 µM
Activity (Jurkat [39]): 6.6%
Activity (Jurkat [40]): 6%
Activity (Jurkat [41]): 41%
Activity (Jurkat [42]): Active
Activity (Jurkat [43]): inactive
IC50 (PBMC [44]): 497 µM
IC50 (K562 [45]): 55.7 µM
Activity (Jurkat [46]): Active
Activity (Jurkat [47]): Active
IC50 (Jurkat [48]): 33.7 µM
IC50 (Jurkat [49]): 27.7 µM
Activity (K562 [50]): 16.8%

From ChEMBL document CHEMBL4308915, “Synthesis of novel pyrazoline derivatives and the evaluation of death mechanisms involved in their antileukemic activity” (Bioorg Med Chem, 2019)
